Measurements: ChEMBL document CHEMBL1123076, “Synthesis and biological evaluation of 9-[5'-(2-oxo-1,3,2-oxazaphosphorinan-2-yl)-beta-D-arabinosyl]ade nine and 9-[5'-(2-oxo-1,3,2-dioxaphosphorinan-2-yl)-beta-D-arabinosyl]ade nine: potential neutral precursors of 9-[beta-D-arabinofuranosyl]adenine 5'-monophosphate” (1985)

Experiments:
Format in all cases: functional
Mus musculus [1] = assay: Antitumor activity was evaluated as percent increase in life span in BDF1 mice (six mice per group) implanted intraperitoneally with P-388 leukemia cells (10e6 )at a dose of 100 mg/Kg,; conditions: P388, ip
Outline: (§1)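 Male BDF1 mice (average weight 23 g) implanted ip with 10^6 P-388 cells on day 0. Treatment in sterile 0.9% saline given ip daily for 9 days starting 24 h after implantation; saline-only controls. Animals observed up to 60 days. Median survival of treated (T) vs controls (C) expressed as %ILS = (T/C − 1) × 100; significance at P < 0.05.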

Mus musculus [2] = assay: Antitumor activity was evaluated as median survival time in BDF1 mice (six mice per group) implanted intraperitoneally with P-388 leukemia cells (10e6 )at a dose of 100 mg/Kg,
Outline: (§2)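 Male BDF1 mice (average weight 23 g) inoculated ip with 10^6 P-388 leukemia cells on day 0; leukemia maintained by weekly ip passage in female DBA/2 mice. Compound in sterile 0.9% saline given ip once daily for 9 consecutive days starting 24 h after implantation; controls received saline alone. Animals observed for 60 days or until death; median survival time recorded.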

Mus musculus [3] = assay: Antitumor activity was evaluated as percent increase in life span in BDF1 mice (six mice per group) implanted intraperitoneally with P-388 leukemia cells (10e6 )at a dose of 300 mg/Kg,; conditions: P388, ip; outline: as §1
Mus musculus [4] = assay: Antitumor activity was evaluated as percent increase in life span in BDF1 mice (six mice per group) implanted intraperitoneally with P-388 leukemia cells (10e6 )at a dose of 500 mg/Kg,; conditions: P388, ip; outline: as §1
Mus musculus [5] = assay: Antitumor activity was evaluated as median survival time in BDF1 mice (six mice per group) implanted intraperitoneally with P-388 leukemia cells (10e6 )at a dose of 300 mg/Kg,; outline: as §2
Mus musculus [6] = assay: Antitumor activity was evaluated as median survival time in BDF1 mice (six mice per group) implanted intraperitoneally with P-388 leukemia cells (10e6 )at a dose of 500 mg/Kg,; outline: as §2
Mus musculus [7] = assay: Antitumor activity was evaluated as percent increase in life span in BDF1 mice (six mice per group) implanted intraperitoneally with P-388 leukemia cells (10e6 )at a dose of 600 mg/Kg,; conditions: P388, ip; outline: as §1
Mus musculus [8] = assay: Antitumor activity was evaluated as median survival time in BDF1 mice (six mice per group) implanted intraperitoneally with P-388 leukemia cells (10e6 )at a dose of 600 mg/Kg,; outline: as §2

In the case of `Nc1ncnc2c1ncn2C1O[C@H](COP2(=O)OCCCO2)[C@@H](O)[C@@H]1O` (stereo not given in full), the ILS at 100 mg/kg (Mus musculus [1]) is reported as 0% and the MST (Mus musculus [2]) is reported as 9 days.
`Nc1ncnc2c1ncn2C1O[C@H](COP2(=O)NCCCO2)[C@@H](O)[C@@H]1O` (stereo not given in full) was tested, and the ILS at 100 mg/kg (Mus musculus [1]) was 33%, the ILS at 300 mg/kg (Mus musculus [3]) was 33% and the MST (Mus musculus [2]) was 12 days. For the same compound, the ILS at 500 mg/kg (Mus musculus [4]) was -11%, the MST (Mus musculus [5]) was 12 days and the MST (Mus musculus [6]) was 8 days.
Compound `Nc1ncnc2c1ncn2[C@@H]1O[C@H](CO)[C@@H](O)[C@H]1O` [ADENOSINE] has an ILS at 600 mg/kg (Mus musculus [7]) of 33% and an MST (Mus musculus [8]) of 12 days.
